Results: ChEMBL document CHEMBL2401707, “Potentiating 1-(2-hydroxypropyl)-2-styryl-5-nitroimidazole derivatives against antibacterial agents: design, synthesis and biology analysis” (Eur J Med Chem, 2013)
In brackets after ≈: the same amount, converted by molar mass.

Experiments:
[1] = Cytotoxicity against human macrophages assessed as cell viability after 24 hrs by MTT assay; type: cell-based, Macrophage
Procedure, shortened: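 Human macrophages in DMEM with 10% FBS and antimycotic, 1.8×10⁴ cells/well. Exposed to 160, 40, 10, 2.5 and 0.25 µg/mL compound (added in 10% DMSO) for 24 h at 37 °C, 5% CO₂. MTT (2.5 mg/mL) added for a further 4 h, formazan dissolved in DMSO.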

Bacillus subtilis = assay: Antibacterial activity against Bacillus subtilis assessed as survival after 24 hrs by MTT assay; type: functional, organism-based
Procedure, shortened: (§1)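 Broth microdilution in Mueller-Hinton broth. Cells grown to mid-log phase, diluted 10000-fold, and 10⁶ to 10⁷ CFU inoculated per well. Incubated 37 °C for 24 h. Drug-containing medium then added to final 40, 10, 2.5 and 0.25 µg/mL. After 12 h, MTT in PBS added; 4 h later medium discarded and formazan dissolved in DMSO. A490 read; at least three replicates.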

Bacillus thuringiensis = assay: Antibacterial activity against Bacillus thuringiensis assessed as survival after 24 hrs by MTT assay; type: functional, organism-based; procedure, shortened: as §1
Pseudomonas aeruginosa = assay: Antibacterial activity against Pseudomonas aeruginosa assessed as survival after 24 hrs by MTT assay; type: functional, organism-based; procedure, shortened: as §1
Escherichia coli = assay: Antibacterial activity against Escherichia coli assessed as survival after 24 hrs by MTT assay; type: functional, organism-based; procedure, shortened: as §1
[2] = Inhibition of Escherichia coli FabH overexpressed in Escherichia coli DH10B using holo-ACP as substrate after 1 min
Procedure, shortened: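 Enzyme was purified by Ni-NTA with imidazole gradient elution and stored in 20 mM Tris pH 7.6, 100 mM NaCl, 1 mM DTT, 20% glycerol. Reaction: 0.5 nM E. coli FabH, 20 mM Na₂HPO₄ pH 7.0, 0.5 mM DTT, 0.25 mM MgCl₂, 2.5 µM holo-ACP, preincubated 1 min. Started with acetyl-CoA, NADH and NADPH mix; ran 19 min. Stopped with ice-cold TCA; ³H incorporation in pellet counted by liquid scintillation. Inhibitors added from DMSO stock, final DMSO ≤2%; IC50 determined.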

[3] = Cytotoxicity against human macrophages assessed as morphological changes at 2.5 to 160 ug/mL after 24 hrs by phase contrast microscopic analysis; type: cell-based; settings: macrophage
Procedure, shortened: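 Human macrophages exposed for 24 h to 2.5, 10, 40 and 160 µg/mL, Giemsa-stained and examined by phase contrast microscopy. Morphology compared with untreated control cells. The minimum cytotoxic concentration is the level causing a microscopically detectable alteration of normal cell morphology.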

Row | Structure (SMILES) | CC50 at 24 h [1] | IC50 (Bacillus subtilis) | IC50 (Bacillus thuringiensis) | IC50 (Pseudomonas aeruginosa) | IC50 (Escherichia coli) | IC50 [2] | Activity [3]
1 | CC(O)Cn1c([N+](=O)[O-])cnc1/C=C/c1ccccc1 (centres undefined) | 1.5 µM | 78.9 µg/mL (≈ 289 µM) | 45.6 µg/mL (≈ 167 µM) | 28 µg/mL (≈ 102 µM) | > 200 µg/mL |  | 
2 | COc1ccc(/C=C/c2ncc([N+](=O)[O-])n2CC(C)O)cc1 (centres undefined) | 0.56 µM | 12.3 µg/mL (≈ 40.6 µM) | 13.6 µg/mL (≈ 44.8 µM) | 42.8 µg/mL (≈ 141 µM) | 46.1 µg/mL (≈ 152 µM) | 9.5 µM | 
3 | CC(O)Cn1c([N+](=O)[O-])cnc1/C=C/c1ccc(Br)cc1 (centres undefined) | 0.55 µM | 38 µg/mL (≈ 108 µM) | 56.2 µg/mL (≈ 160 µM) | 15.2 µg/mL (≈ 43.2 µM) | 50.8 µg/mL (≈ 144 µM) |  | 
4 | CC(O)Cn1c([N+](=O)[O-])cnc1/C=C/c1cccc(F)c1 (centres undefined) | 1.03 µM | 11.8 µg/mL (≈ 40.5 µM) | 79.2 µg/mL (≈ 272 µM) | 15 µg/mL (≈ 51.5 µM) | 120 µg/mL (≈ 412 µM) | 8.9 µM | 
5 | CC(O)Cn1c([N+](=O)[O-])cnc1/C=C/c1ccc(Cl)cc1 (centres undefined) | 0.98 µM | 79.5 µg/mL (≈ 258 µM) | 52.5 µg/mL (≈ 171 µM) | 17.6 µg/mL (≈ 57.2 µM) | 102 µg/mL (≈ 331 µM) |  | 
6 | CC(O)Cn1c([N+](=O)[O-])cnc1/C=C/c1ccc(F)cc1 (centres undefined) | 0.42 µM | 47.1 µg/mL (≈ 162 µM) | 28.1 µg/mL (≈ 96.5 µM) | 24.2 µg/mL (≈ 83.1 µM) | 45.3 µg/mL (≈ 156 µM) |  | 
7 | CC(O)Cn1c([N+](=O)[O-])cnc1/C=C/c1cccc(Cl)c1 (centres undefined) | 0.52 µM | 55.3 µg/mL (≈ 180 µM) | 21.4 µg/mL (≈ 69.5 µM) | 35 µg/mL (≈ 114 µM) | 86.7 µg/mL (≈ 282 µM) |  | 
8 | COc1ccccc1/C=C/c1ncc([N+](=O)[O-])n1CC(C)O (centres undefined) | 0.48 µM | 10.5 µg/mL (≈ 34.6 µM) | 19.1 µg/mL (≈ 63 µM) | 83.8 µg/mL (≈ 276 µM) | 78.6 µg/mL (≈ 259 µM) |  | 
9 | CC(O)Cn1c([N+](=O)[O-])cnc1/C=C/c1ccc([N+](=O)[O-])cc1 (centres undefined) | 0.41 µM | 32.5 µg/mL (≈ 102 µM) | 11.7 µg/mL (≈ 36.8 µM) | 5.9 µg/mL (≈ 18.5 µM) | 36.8 µg/mL (≈ 116 µM) | 4.6 µM | 
10 | COc1cccc(/C=C/c2ncc([N+](=O)[O-])n2CC(C)O)c1 (centres undefined) | 1.3 µM | 25.7 µg/mL (≈ 84.7 µM) | 56.2 µg/mL (≈ 185 µM) | 6.7 µg/mL (≈ 22.1 µM) | 181 µg/mL (≈ 595 µM) |  | 
11 | CC(O)Cn1c([N+](=O)[O-])cnc1/C=C/c1cccc(Br)c1 (centres undefined) | 0.62 µM | 15.3 µg/mL (≈ 43.4 µM) | 8.2 µg/mL (≈ 23.3 µM) | 30.9 µg/mL (≈ 87.7 µM) | 45.4 µg/mL (≈ 129 µM) | 10.8 µM | 
12 | CC(O)Cn1c([N+](=O)[O-])cnc1/C=C/c1ccccc1F (centres undefined) | 1.41 µM | 3.4 µg/mL (≈ 11.7 µM) | 60.3 µg/mL (≈ 207 µM) | 39.4 µg/mL (≈ 135 µM) | 72.7 µg/mL (≈ 250 µM) |  | 
13 | CC(O)Cn1c([N+](=O)[O-])cnc1/C=C/c1ccccc1Cl (centres undefined) | 0.48 µM | 7.5 µg/mL (≈ 24.4 µM) |  | 15.4 µg/mL (≈ 50 µM) | 56.3 µg/mL (≈ 183 µM) | 11.5 µM | 
14 | Cc1ccc(/C=C/c2ncc([N+](=O)[O-])n2CC(C)O)cc1 (centres undefined) | 0.86 µM | 8.9 µg/mL (≈ 31 µM) | 8.6 µg/mL (≈ 29.9 µM) | 22.8 µg/mL (≈ 79.4 µM) | 111 µg/mL (≈ 388 µM) | 78.8 µM | 
15 | CC(O)Cn1c([N+](=O)[O-])cnc1/C=C/c1c(F)cccc1Cl (centres undefined) | 0.71 µM | 112 µg/mL (≈ 343 µM) | 6.1 µg/mL (≈ 18.7 µM) | 5.7 µg/mL (≈ 17.5 µM) | 119 µg/mL (≈ 365 µM) |  | 
16 | CC(O)Cn1c([N+](=O)[O-])cnc1/C=C/c1ccc(Cl)cc1Cl (centres undefined) | 0.81 µM | 58.1 µg/mL (≈ 170 µM) | 18.8 µg/mL (≈ 54.9 µM) | 8.7 µg/mL (≈ 25.4 µM) | 111 µg/mL (≈ 325 µM) |  | 
17 | CC(O)Cn1c([N+](=O)[O-])cnc1/C=C/c1ccc(N(C)C)cc1 (centres undefined) | 0.68 µM | 56.5 µg/mL (≈ 179 µM) | > 200 µg/mL | 75 µg/mL (≈ 237 µM) | 108 µg/mL (≈ 342 µM) |  | 
18 | CC(O)Cn1c([N+](=O)[O-])cnc1/C=C/c1cccc([N+](=O)[O-])c1 (centres undefined) | 0.43 µM | 31.1 µg/mL (≈ 97.7 µM) | 20.6 µg/mL (≈ 64.7 µM) | 32.7 µg/mL (≈ 103 µM) | 38.8 µg/mL (≈ 122 µM) | 5.1 µM | 
19 | CC(O)Cn1c([N+](=O)[O-])cnc1/C=C/c1ccccc1Br (centres undefined) | 0.49 µM | 6 µg/mL (≈ 17 µM) | 11.4 µg/mL (≈ 32.4 µM) | 11.1 µg/mL (≈ 31.5 µM) | 63.6 µg/mL (≈ 181 µM) |  | 
20 | CC(O)Cn1c([N+](=O)[O-])cnc1/C=C/c1ccccc1[N+](=O)[O-] (centres undefined) | 1.09 µM | 12.3 µg/mL (≈ 38.6 µM) | 72.9 µg/mL (≈ 229 µM) | 7.4 µg/mL (≈ 23.2 µM) | 40.3 µg/mL (≈ 127 µM) | 11 µM | Non-toxic
21 | CC(O)Cn1c([N+](=O)[O-])cnc1/C=C/c1ccc2ccccc2c1 (centres undefined) | 0.79 µM | 23.5 µg/mL (≈ 72.7 µM) | 52.2 µg/mL (≈ 161 µM) | 42.1 µg/mL (≈ 130 µM) | 108 µg/mL (≈ 335 µM) | 43.2 µM | 
22 | NC[C@H]1O[C@H](O[C@H]2[C@H](O)[C@@H](O[C@H]3O[C@H](CO)[C@@H](O)[C@H](N)[C@H]3O)[C@H](N)C[C@@H]2N)[C@H](O)[C@@H](O)[C@@H]1O [KANAMYCIN] |  | 8.9 µg/mL (≈ 18.4 µM) | 9.5 µg/mL (≈ 19.6 µM) | 6.8 µg/mL (≈ 14 µM) | 47.3 µg/mL (≈ 97.6 µM) | 6.3 µM | 
